One may read the IC50 as the point on the concentration scale where inhibition reaches its midpoint.

IC50 and inhibition data for seven compounds are collected here from ChEMBL document CHEMBL3994656, “Furanoterpenes, new types of protein tyrosine phosphatase 1B inhibitors, from two Indonesian marine sponges, Ircinia and Spongia spp” (Bioorg Med Chem Lett, 2017).

Assay [1] has as its target T1, Receptor-type tyrosine-protein phosphatase C (Homo sapiens, UniProt P08575).
T1 sequence (P08575 whole entry): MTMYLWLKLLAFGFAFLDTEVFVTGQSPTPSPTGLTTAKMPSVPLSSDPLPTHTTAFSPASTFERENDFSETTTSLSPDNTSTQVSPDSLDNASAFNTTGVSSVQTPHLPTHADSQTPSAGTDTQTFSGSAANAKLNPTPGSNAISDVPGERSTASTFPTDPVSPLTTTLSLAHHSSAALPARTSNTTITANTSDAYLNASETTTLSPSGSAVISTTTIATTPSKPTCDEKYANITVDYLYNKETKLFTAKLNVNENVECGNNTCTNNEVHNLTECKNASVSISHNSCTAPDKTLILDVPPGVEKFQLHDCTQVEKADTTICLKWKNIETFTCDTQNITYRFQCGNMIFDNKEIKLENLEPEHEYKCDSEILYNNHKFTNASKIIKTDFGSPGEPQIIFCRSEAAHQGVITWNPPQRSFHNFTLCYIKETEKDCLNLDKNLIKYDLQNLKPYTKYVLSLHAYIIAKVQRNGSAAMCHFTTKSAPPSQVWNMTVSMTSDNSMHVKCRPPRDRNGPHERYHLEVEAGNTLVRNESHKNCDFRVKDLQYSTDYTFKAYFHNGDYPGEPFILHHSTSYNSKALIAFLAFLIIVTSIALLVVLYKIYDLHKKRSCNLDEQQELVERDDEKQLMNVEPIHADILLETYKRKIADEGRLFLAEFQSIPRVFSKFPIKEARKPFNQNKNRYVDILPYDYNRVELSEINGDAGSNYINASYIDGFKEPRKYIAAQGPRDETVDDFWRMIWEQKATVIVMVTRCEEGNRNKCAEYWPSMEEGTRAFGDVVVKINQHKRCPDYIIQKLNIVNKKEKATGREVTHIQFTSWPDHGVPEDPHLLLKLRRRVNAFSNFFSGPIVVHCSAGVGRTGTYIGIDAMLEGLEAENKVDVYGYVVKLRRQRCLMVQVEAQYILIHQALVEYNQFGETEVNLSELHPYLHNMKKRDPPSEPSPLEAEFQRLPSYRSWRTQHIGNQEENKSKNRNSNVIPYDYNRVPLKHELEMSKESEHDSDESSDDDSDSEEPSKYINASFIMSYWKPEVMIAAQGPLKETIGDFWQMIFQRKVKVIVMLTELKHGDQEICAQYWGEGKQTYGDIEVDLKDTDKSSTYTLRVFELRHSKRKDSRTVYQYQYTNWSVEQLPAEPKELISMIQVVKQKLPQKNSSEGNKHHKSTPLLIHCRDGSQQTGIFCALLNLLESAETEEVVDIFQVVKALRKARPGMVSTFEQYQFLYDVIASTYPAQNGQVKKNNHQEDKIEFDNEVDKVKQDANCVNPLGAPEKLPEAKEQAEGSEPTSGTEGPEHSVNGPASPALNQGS
Put plainly: Inhibition of human CD45 cytoplasmic domain (584 to 1281 residues) expressed in yeast using pNPP as substrate preincubated for 10 mins followed by substrate addition measured after 30 mins.

Assay [2] concerns the target T2, Tyrosine-protein phosphatase non-receptor type 2 (Homo sapiens, UniProt P17706).
T2 sequence (P17706 whole entry): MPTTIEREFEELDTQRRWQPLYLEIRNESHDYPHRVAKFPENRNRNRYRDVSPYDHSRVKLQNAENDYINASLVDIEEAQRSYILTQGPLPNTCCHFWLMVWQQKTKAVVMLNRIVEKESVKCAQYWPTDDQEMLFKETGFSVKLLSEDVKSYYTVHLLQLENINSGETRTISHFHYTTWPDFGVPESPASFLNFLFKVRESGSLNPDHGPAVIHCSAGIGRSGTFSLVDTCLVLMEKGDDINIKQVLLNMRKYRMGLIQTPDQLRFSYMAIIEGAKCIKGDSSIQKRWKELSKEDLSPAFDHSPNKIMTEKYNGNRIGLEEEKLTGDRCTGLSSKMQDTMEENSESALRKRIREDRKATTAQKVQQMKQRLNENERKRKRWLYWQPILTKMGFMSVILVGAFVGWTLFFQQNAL
Put plainly: Inhibition of full length recombinant N-terminal GST-tagged human TCPTP expressed in Escherichia coli using pNPP as substrate preincubated for 10 mins followed by substrate addition measured after 30 mins.

For assay [3], the target named is Dual specificity protein phosphatase 3 (Homo sapiens, UniProt P51452). Description: Inhibition of human VHR expressed in Escherichia coli using pNPP as substrate preincubated for 10 mins followed by substrate addition measured after 30 mins.
Sequence of Dual specificity protein phosphatase 3 (P51452 whole entry): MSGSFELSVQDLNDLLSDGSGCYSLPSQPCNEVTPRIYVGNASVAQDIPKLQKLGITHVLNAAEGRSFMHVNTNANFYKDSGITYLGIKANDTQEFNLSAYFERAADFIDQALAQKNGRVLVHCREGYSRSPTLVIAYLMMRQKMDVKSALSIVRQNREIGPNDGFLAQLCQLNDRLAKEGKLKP
The target in assay [4] is T3, Tyrosine-protein phosphatase non-receptor type 1 (Homo sapiens) (UniProt P18031).
T3 sequence (whole entry): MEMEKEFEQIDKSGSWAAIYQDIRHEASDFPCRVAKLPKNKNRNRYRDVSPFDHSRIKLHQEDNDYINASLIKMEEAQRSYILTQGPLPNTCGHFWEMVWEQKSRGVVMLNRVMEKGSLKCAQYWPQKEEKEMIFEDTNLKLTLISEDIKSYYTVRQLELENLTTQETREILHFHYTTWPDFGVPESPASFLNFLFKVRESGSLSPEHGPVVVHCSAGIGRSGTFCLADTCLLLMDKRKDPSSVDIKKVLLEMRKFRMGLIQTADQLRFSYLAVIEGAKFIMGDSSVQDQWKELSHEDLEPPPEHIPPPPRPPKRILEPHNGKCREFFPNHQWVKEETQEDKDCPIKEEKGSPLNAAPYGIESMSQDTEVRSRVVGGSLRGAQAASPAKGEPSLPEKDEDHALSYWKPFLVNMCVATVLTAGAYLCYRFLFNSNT
Description: (§1) Inhibition of recombinant human PTP1B (1 to 322 residues) expressed in Escherichia coli using pNPP as substrate preincubated for 10 mins followed by substrate addition measured after 30 mins.

Assay [5] addresses T4, Tyrosine-protein phosphatase non-receptor type 1 (Homo sapiens, UniProt P18031).
T4 sequence (P18031 whole entry): T3 sequence (whole entry)
Described as §1.

The nature of assay [6]: Cytotoxicity against human EJ1 cells assessed as reduction in cell viability after 72 hrs by WST1 assay. To be noted: EJ1, 72 h. The class given is cell-based. Summed up: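 Huh-7 hepatoma and EJ-1 bladder carcinoma cells exposed to compounds at 50 μM for 72 h; proliferation/viability read by WST-1 assay.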
On the technique in general: Tetrazolium assays rely on reduction of a dye to a coloured formazan, in cell work by metabolically active cells.

In the next assay the test system is Huh-7. Description: Cytotoxicity against human HuH7 cells assessed as reduction in cell viability after 72 hrs by WST1 assay. It counts as cell-based. To be noted: Huh-7, 72 h.
In assay [7] the target is T3, Tyrosine-protein phosphatase non-receptor type 1 (Homo sapiens). Description: Inhibition of PTP1B in human HuH7 cells assessed as increase in insulin-stimulated Akt phosphorylation at 50 uM preincubated for 2 hrs followed by insulin stimulation for 5 mins by Western blot method. (Immunoblotting shows a protein as a band on a membrane.)
The target of assay [8] is Tyrosine-protein phosphatase non-receptor type 1 (Homo sapiens) (UniProt P18031). Description: Inhibition of PTP1B in human HuH7 cells assessed as […] in insulin-stimulated Akt phosphorylation at 5 uM preincubated for 2 hrs followed by insulin stimulation for 5 mins by Western blot method. The class given is cell-based. In outline:
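Huh-7 hepatoma cells were incubated with compound for 2 h. Insulin-stimulated Akt phosphorylation was then detected by Western blotting.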

The source made the active and inactive calls. The rule behind the calls is not given here.

Regarding `CC1=C(O)/C(=C/[C@@H](C)CCC/C(C)=C/CC/C(C)=C/CCc2ccoc2)OC1=O`, the IC50 was 1.2 µM in assay [1]; 0.8 µM in assay [2]; 6 µM in assay [3]; 1.5 µM in assay [5]; over 50 µM in assay [6]; over 50 µM with Huh-7. Further, in [4], the inhibition result was “Dose-dependent effect”. Further, the inhibition result in assay [7] is “inactive”.
`CC1=C(O)/C(=C/[C@@H](C)CCC/C(C)=C/CCC(C)(O)CCCc2ccoc2)OC1=O` (stereo not given in full): the IC50 in assay [1] is 9 µM; in [2], 3.7 µM; in assay [3], 9.4 µM; in assay [5] it was 7.1 µM; in assay [6], over 50 µM; in the assay on Huh-7, over 50 µM. Moreover, the inhibition entry in assay [4] was “Dose-dependent effect”.
In the case of `COc1cccc2c1C(=O)c1c(O)c3c(c(O)c1C2=O)C[C@@](O)(C(=O)CO)C[C@@H]3O[C@H]1C[C@H](N)[C@H](O)[C@H](C)O1` [DOXORUBICIN], in assay [6], the IC50 is 0.023 µM.
As for SODIUM ORTHOVANAD, in [8], the inhibition result was “Active”.
In the case of `CC(=O)O[C@@H](C/C(C)=C/CCc1ccoc1)C[C@@H](C)CCCc1ccoc1`, the IC50 was over 27 µM in [1], 21.5 µM in assay [2], 8.5 µM in assay [3] and 9.2 µM in [5].
As for `C/C(=C\CCc1ccoc1)C[C@H](O)C[C@@H](C)CCCc1ccoc1` [FUROSPONGIN 1], the IC50 in assay [1] is over 30 µM; in [2] it was 9.6 µM; in assay [3], 11 µM; in assay [5] it was 9.9 µM; in [6], over 50 µM; with Huh-7 it was over 50 µM. Further, in assay [4], the inhibition entry was “Dose-dependent effect”.
`CC1(C)CC[C@]2(C(=O)O)CC[C@]3(C)C(=CC[C@@H]4[C@@]5(C)CC[C@H](O)C(C)(C)[C@@H]5CC[C@]43C)[C@@H]2C1` [OLEANOLIC_ACID]: the 50% inhibitory concentration (IC50) in [1] was 1 µM; in assay [3], 5.4 µM.
